Hits are enriched below; roughly 12% of the tested compounds scored in any of these assays.
Diaphorase inh – diaphorase inhibitors and chemical oxidizers, primary screen, counter-screen for diaphorase-coupled primary assays, biochemical, uHTS, resorufin fluorescence; inhibition, % at 20 µM; 190,000 tested, 0.69% active; diaphorase resazurin-to-resorufin fluorescence, NADH, 16 min; bacterial (C. kluyveri) enzyme, not human;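 active means primary screen inhibition at 20 µM above a set limit, cut at about 50% in these data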;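 further: plate controls were DMSO with full reaction for no effect and wells lacking NADH for full effect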
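Detection: fluorescence of resorufin formed from resazurin, Ex 544/Em 590 nm; test system: Clostridium kluyveri diaphorase enzyme; amount: 0.14 U/mL diaphorase, enzyme working solution; times: 16-min room-temperature incubation before reading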
WT yeast gro inh – growth inhibition of WT strain, primary screen, mitochondrial fusion inhibitor project, WT and mutant strains, chemical genetic | mitochondrial fusion phenotypic screen | inhibition, % at 10 µM | 190,000 tested, 2.1% active; in the data active means inhibition above about 58%; tested in S. cerevisiae
KCC2 mod – KCC2 cotransporter modulators, thallium flux, primary screen, cell-based, HEK293 KCC2, FluoZin-2 fluorescence, MLSMR; Solute carrier family 12 member 5 (Homo sapiens), Q9H2X9; 190,000 tested, 2.2% active; KCC2 cells, thallium flux FluoZin-2 fluorescence; B-score of Tl+ flux slope (higher = more flux/activation; lower = inhibition) at 10 µM;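 active means thallium flux slope and its plate-corrected score both differing from the plate sample mean at a set confidence after two filtering rounds, in either direction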;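 further: slope of fluorescence scaled to starting intensity during 10 to 20 s after thallium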
Diaphorase act – compounds boosting diaphorase resazurin reduction – biochemical, uHTS, resorufin fluorescence, counter-screen for diaphorase-coupled primary assays, primary screen. Diaphorase/resazurin coupled assay, 16 min; active compounds read high; 1 = vehicle wells, 0 = NADH-free wells. activation factor at 20 µM. 190,000 tested, 0.005% active. AID 1229, 2008;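 active means diaphorase activity raised at least twofold by the compound at 20 µM; inactive means activation factor below 2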
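Test system: Clostridium kluyveri diaphorase, purified enzyme. Buffer or medium: 50 mM HEPES pH 7.4 buffer plus MgCl2 and Tween 20. Also added: 0.114 mM NADH and 0.1 mM resazurin, final amounts. Dosing: compound 20 µM once, DMSO 1%. Schedule: 16 min enzyme reaction, ambient temperature. Detection: fluorescence of resorufin, 544 nm excitation, 590 nm emission.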
L major viab – Leishmania major promastigote growth inhibition, primary screen | 200,000 tested, 9% active | Leishmania major promastigotes, resazurin fluorescence viability | inhibition, % at 10 µM; in the data active means inhibition above about 50%;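 further: promastigotes grown with compound for 44 hours at 28 °C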
ROMK mod – ROMK potassium channel modulators, primary screen, cell-based, thallium flux, MLSMR library; AID 1918, 2009; B-score at 10 µM; ATP-sensitive inward rectifier potassium channel 1 (Homo sapiens), P48048; Tet-inducible ROMK, thallium flux fluorescence; actives lie on both sides; 130,000 tested, 2% active;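 active means signal ratio slope over the read window, or its plate-corrected B-score, at least 3 SD from the plate mean, either direction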;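 further: B-score of the F/F0 ratio slope over 7 to 12 s after thallium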
Target sequence (P48048 whole entry, looked up): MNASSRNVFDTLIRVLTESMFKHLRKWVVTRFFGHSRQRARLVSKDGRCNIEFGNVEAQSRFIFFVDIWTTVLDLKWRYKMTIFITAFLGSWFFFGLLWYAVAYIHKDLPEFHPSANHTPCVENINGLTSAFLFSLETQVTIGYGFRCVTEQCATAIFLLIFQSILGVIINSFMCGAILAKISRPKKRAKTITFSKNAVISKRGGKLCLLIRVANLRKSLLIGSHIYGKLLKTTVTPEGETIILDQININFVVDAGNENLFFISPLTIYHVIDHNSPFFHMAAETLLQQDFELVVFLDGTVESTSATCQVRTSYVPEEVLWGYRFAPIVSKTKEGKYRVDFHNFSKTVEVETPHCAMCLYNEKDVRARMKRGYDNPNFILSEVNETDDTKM
KCC2 sec1 – KCC2 modulators in sodium-free buffer, confirmation, cell-based, HEK293 KCC2, thallium flux, secondary assay | 3,700 tested, 15% active | FluoZin2 fluorescence; active compounds read high | normalised thallium flux (F/F0 slope) at 10 µM | shares compounds with KCC2 mod;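 active means thallium flux slope above the same plate's solvent-only control mean plus 3 SD; inconclusive means the two replicate wells disagree; inactive means no significant difference from solvent-only control wells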
KCC2 bumet counter – thallium flux persisting under bumetanide in KCC2 cells, confirmation, counter-screen for KCC2 modulator project, cell-based, HEK293 KCC2, FluoZin2, secondary assay 3; shares compounds with KCC2 mod; HEK293-KCC2 + bumetanide/ouabain; active compounds read high; normalized thallium flux at 10 µM; 3,700 tested, 49% active;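 active means thallium entry rate above the same plate's blocked-transporter control wells by more than 3 SD; inconclusive means the two repeat wells disagree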;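 further: raw slope of fluorescence over initial fluorescence between 10 and 20 s after thallium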
KCC2 secondary2 – KCC2 modulators without ouabain present, confirmation, cell-based, HEK293 KCC2, thallium flux, FluoZin2, secondary assay 2 | shares compounds with KCC2 mod | thallium flux FluoZin2 fluorescence; actives lie on both sides; F/F0 rise rate, 10–20 s post-thallium | normalized thallium flux at 10 µM | 3,700 tested, 23% active;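 active means thallium flux slope more than 3 SD above or below the plate's solvent-only control mean, mostly below; inconclusive means the two repeat wells disagreed; inactive means no significant shift from solvent-only controls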;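 further: raw slope with 0.1% DMSO as baseline and bumetanide as block control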
HEK counter1 – thallium flux modulation in parental HEK cells, confirmation, counter-screen for KCC2 modulator project, cell-based, counterscreen 1. shares compounds with KCC2 mod. HEK293 parental cells, thallium flux FluoZin2, ouabain; baseline-ratio fluorescence slope, 10–20 s after thallium. thallium flux rate (normalised fluorescence) at 10 µM. 3,700 tested, 46% active. AID 1716, 2009;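 active means thallium flux rate significantly above the same plate's solvent-only control wells, beyond their mean plus 3 SD; inconclusive means the two replicate wells gave conflicting results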
KCC2 retest ouab – KCC2 inhibitors and activators, ouabain retest, confirmation, HEK-KCC2 cells. HEK293-KCC2, thallium flux FluoZin2 fluorescence; bidirectional: low = inhibitor, high = activator. raw Tl+ flux slope (below DMSO = inhibition, above = activation) at 10 µM. shares compounds with KCC2 mod. AID 1717, 2009. 3,700 tested, 48% active;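 active means thallium flux slope beyond 3 SD from same-plate DMSO control mean in most replicates, usually higher, sometimes lower; inconclusive means repeat tests gave conflicting results; inactive means no significant difference from controls in most replicates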;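 further: slope of initial-normalized fluorescence between seconds 10 and 20 after thallium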
HEK293 Tl flux2 – native HEK Tl+ uptake effects, second counter-screen – HEK cells, counterscreen 2, counter-screen for KCC2 modulator project, confirmation; shares compounds with KCC2 mod; HEK293 parental, thallium flux FluoZin-2 fluorescence slope; thallium flux slope at 10 µM; 3,700 tested, 33% active; AID 1718, 2009;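 active means thallium flux slope above the same plate's solvent-control mean plus 3 SD in both duplicate wells; inconclusive means duplicate wells that disagreed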;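 further: run without ouabain in cells lacking the KCC2 cotransporter; slope of fluorescence scaled to its starting value between 10 and 20 s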
* marks the source's active call; other numbers are inactive results; ? = inconclusive; . = not tested or not shown; ! = a repeat was not active.

SMILES	Diaphorase inh	WT yeast gro inh	KCC2 mod	Diaphorase act	L major viab	ROMK mod	KCC2 sec1	KCC2 bumet counter	KCC2 secondary2	HEK counter1	KCC2 retest ouab	HEK293 Tl flux2
CCOC(=O)CC1C(=O)NCCN1S(=O)(=O)c1ccccc1Cl (centres undefined)	8	10	1.3	0.9	-4	.	.	.	.	.	.	.
O=C(CSc1nc(-c2ccc(F)cc2)nc2c1Cc1ccccc1O2)Nc1ccc(C(=O)O)cc1	60*	8	3.3*	0.4	-18	0.81	0.0075	0.0074*	0.036	0.013*	0.024*	0.012*
CC(=O)OCC1OC(c2ccccc2)C(OC(C)=O)C(OC(C)=O)C1OC(C)=O (centres undefined)	-7	4	4.3*	1.1	-5	.	0.0064	0.005	?	0.0071	0.018	0.01
CCOc1ccc(NC(=O)CCCOc2cc(=O)n(C)c3ccccc23)cc1	7	-18	-0.74	0.9	-3	.	.	.	.	.	.	.
COc1ccc(C(=O)CSC2=C(C#N)C3(CCCCC3)C(C#N)=C(N)N2)cc1	23	11	-2.9	0.8	58*	0.12	0.0073	0.0052	0.034	0.0064*	0.016*	0.011
O=C(Nc1ccc(O)c2c(=O)cc(-c3cccc(Cl)c3)oc12)c1ccccc1Cl	.	.	-1.6	.	.	.	.	.	.	.	.	.
C1=C(c2ccc(-c3ccccc3)cc2)Nc2ncnn2C1c1ccco1 (centres undefined)	23	2	-1.8	0.8	1	.	.	.	.	.	.	.
COc1cc(S(=O)(=O)Nc2cccc(C)c2)ccc1NC(=O)c1cccnc1	9	-1	0.36	0.9	49	0.46	.	.	.	.	.	.
CCN(CC)CCn1c(=S)[nH]c2ccc(Cl)cc2c1=O	8	2	25*	0.9	5	.	0.01	0.017*	0.038	?	0.03*	0.014
CC/C(Cc1ccccc1)=N\NC(=O)c1cc([N+](=O)[O-])cc([N+](=O)[O-])c1	14	2	33*	0.9	59*	-0.016	0.018*	0.067*	?	0.033*	0.045*	0.018*
CC(C)Oc1ccc2c(=O)c(-c3ccccc3)coc2c1	16	-10	-3.6*!	0.8	-5	-0.53	0.0032*	0.0054	0.028	?	0.014*	0.0095
Fc1cccc2sc(Nc3nc4c(F)cccc4s3)nc12	5	21	18*	0.9	-8	0.72	?	0.036*	0.031	0.052*	0.034*	?
O=C(NNC(=S)NCc1ccccc1)c1ccccc1OC(F)F	-1	-9	-0.57	1	13	-0.033	.	.	.	.	.	.
COC(=O)c1ccccc1NC(=O)c1ccc(NS(C)(=O)=O)cc1	9	30	0.9	0.9	3	-0.98	.	.	.	.	.	.
COc1ccc(CNCCC(c2ccc(F)cc2)c2ccc(OC(C)C)cc2)cc1OC (centres undefined)	.	.	-0.23	.	.	.	.	.	.	.	.	.
Cc1ccc(F)c([C@H]2C3C=CCC(c4ccccc4)C3C(=O)N2Cc2ccccc2)c1 (some centres undefined)	.	.	2.1	.	.	.	.	.	.	.	.	.
CCn1ccnc1CN1CCC(CO)(CCOc2ccccc2)CC1	16	-7	-0.13	0.8	1	.	.	.	.	.	.	.
Cc1ccc(C(=O)Nc2ccc3c(c2)CCC3)cc1	10	18	-0.36	0.9	-1	-2.5	.	.	.	.	.	.
CCCCOc1ccc(Cc2c(COCC)[nH]c(=S)[nH]c2=O)cc1	7	-7	15*	0.9	2	-0.59	?	0.099*	0.043*	0.026*	0.053*	0.028*
CCNC(=S)N1CCc2cc(OC)c(OC)cc2C1COc1ccccc1OC (centres undefined)	18	-4	-0.13	0.8	19	0.1	.	.	.	.	.	.
O=C(O)c1ccc(NC(=S)NC2CCCCC2)cc1	-2	-12	-0.38	1	10	0.24	.	.	.	.	.	.
Cc1ccc(-c2nc3ccccc3c(=O)n2Cc2ccccc2)cc1	20	48	-0.66	0.8	9	-0.8	.	.	.	.	.	.
CCCCNc1cc(C(=O)O)cc(S(N)(=O)=O)c1Oc1ccccc1	3	13	-6.4*	1	-7	.	0.0063	0.0046	0.023*	0.0064	0.013*	0.0094
COc1cc(CC(=O)Nc2ccc(S(=O)(=O)Nc3ncccn3)cc2)cc(OC)c1OC	15	-10	-4*	0.9	10	.	0.0095	0.0063	0.034	0.0095*	0.02	0.012
C#CCOC(=O)Nc1ccc(=O)n(Cc2c(Cl)cccc2Cl)c1	27	0	-0.88	0.7	5	.	.	.	.	.	.	.
CCCC(=O)NC(=S)Nc1ccccc1N1CCOCC1	12	0	-0.19	0.9	0	.	.	.	.	.	.	.
Cc1cc(=O)[nH]c(SCC(=O)Nc2nnc(SCc3ccccc3)s2)n1	16	-6	-4.8*	0.8	-4	0.93	0.0051	0.0046	0.025*	0.0048*	0.015*	0.0083*
COc1ccc(-n2cnnc2SCC(=O)Nc2cc(S(=O)(=O)N3CCCCC3)ccc2C)cc1	30	-13	-4.4*	0.7	67*	.	0.009	0.0057	0.026*	0.0043	0.014*	0.011
O=C(NC(=S)NCCN1CCOCC1)c1ccc(Cl)cc1	14	11	-0.37	0.9	-2	0.77	.	.	.	.	.	.
